Screening data from PubChem BioAssay.
Only some compounds are listed: those with a hit (about 4.1% of all), similar ones and a draw of the others.
KCNQ1 pot: potentiators or activators of KCNQ1 channel, primary screen, cell-based, thallium flux, high-throughput | Potassium voltage-gated channel subfamily KQT member 1 (Homo sapiens), P51787 | CHO-K1 KCNQ1, thallium flux FluxOR fluorescence; hits give high values | B-score at 10 µM | 310,000 tested, 0.35% active;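 active means fluorescence ratio B-score, a plate-corrected score, at least three library SD, with initial intensity B-score within 5 SD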
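Test system: CHO-K1 cells stably expressing KCNQ1 / Medium: assay buffer / Also added: depolarizing K+/Tl+ stimulus, K2SO4 and Tl2SO4 each 12.5 mM in 5x stock / Incubation: 90 min dye loading and 20 min compound exposure, both at room temperature / Signal: thallium influx via FluxOR fluorescence, kinetic imaging / Evaluation: B score of baseline-normalized fluorescence ratio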
KCNQ1 inh: inhibitors of human KCNQ1 channel, primary screen, cell-based, thallium flux, high-throughput; Potassium voltage-gated channel subfamily KQT member 1 (Homo sapiens), P51787; CHO-K1 KCNQ1, FluxOR thallium flux fluorescence; hits give high values; B-score at 10 µM; 310,000 tested, 1.3% active;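 active means compounds whose thallium flux B-score, printed positive for inhibition, exceeds three library SD while starting fluorescence stays within three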;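 further: channel opened by potassium depolarization with thallium stimulus after 20 min compound exposure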
KCC2 mod: KCC2 cotransporter modulators, thallium flux, primary screen, cell-based, HEK293 KCC2, FluoZin-2 fluorescence, MLSMR. AID 1456, 2008. Solute carrier family 12 member 5 (Homo sapiens), Q9H2X9. KCC2 cells, thallium flux FluoZin-2 fluorescence. 190,000 tested, 2.2% active. B-score of Tl+ flux slope (higher = more flux/activation; lower = inhibition) at 10 µM;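 active means thallium flux slope and its plate-corrected score both differing from the plate sample mean at a set confidence after two filtering rounds, in either direction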;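 further: slope of fluorescence scaled to starting intensity during 10 to 20 s after thallium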
KCNK3 inh: human KCNK3 channel inhibitors, primary screen, CHO cells, FluxOR thallium flux, B-score; Potassium channel subfamily K member 3 (Homo sapiens), O14649; FluxOR fluorescence; hits give low values; B-score at 10 µM; 340,000 tested, 0.84% active;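 active means B-score under library mean minus 4 SD, starting fluorescence ratio at most library mean plus 5 SD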;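 further: more negative B-score means stronger inhibition of thallium flux through KCNK3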
hERG rescue: hERG rescue from dofetilide block, primary screen, cell-based, CHO-hERG, FluxOR thallium flux, dofetilide IC70; Voltage-gated inwardly rectifying potassium channel KCNH2 (Homo sapiens), Q12809; dofetilide IC70 present; activation (rescue from dofetilide block), less the hit threshold, % at 10 µM; 310,000 tested, 0.51% active;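 active means activation above the mean of controls blocked by dofetilide plus 5 SD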;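 further: thallium influx through hERG after potassium depolarization seen as dye fluorescence rise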
Target sequence (Q12809 whole entry, looked up): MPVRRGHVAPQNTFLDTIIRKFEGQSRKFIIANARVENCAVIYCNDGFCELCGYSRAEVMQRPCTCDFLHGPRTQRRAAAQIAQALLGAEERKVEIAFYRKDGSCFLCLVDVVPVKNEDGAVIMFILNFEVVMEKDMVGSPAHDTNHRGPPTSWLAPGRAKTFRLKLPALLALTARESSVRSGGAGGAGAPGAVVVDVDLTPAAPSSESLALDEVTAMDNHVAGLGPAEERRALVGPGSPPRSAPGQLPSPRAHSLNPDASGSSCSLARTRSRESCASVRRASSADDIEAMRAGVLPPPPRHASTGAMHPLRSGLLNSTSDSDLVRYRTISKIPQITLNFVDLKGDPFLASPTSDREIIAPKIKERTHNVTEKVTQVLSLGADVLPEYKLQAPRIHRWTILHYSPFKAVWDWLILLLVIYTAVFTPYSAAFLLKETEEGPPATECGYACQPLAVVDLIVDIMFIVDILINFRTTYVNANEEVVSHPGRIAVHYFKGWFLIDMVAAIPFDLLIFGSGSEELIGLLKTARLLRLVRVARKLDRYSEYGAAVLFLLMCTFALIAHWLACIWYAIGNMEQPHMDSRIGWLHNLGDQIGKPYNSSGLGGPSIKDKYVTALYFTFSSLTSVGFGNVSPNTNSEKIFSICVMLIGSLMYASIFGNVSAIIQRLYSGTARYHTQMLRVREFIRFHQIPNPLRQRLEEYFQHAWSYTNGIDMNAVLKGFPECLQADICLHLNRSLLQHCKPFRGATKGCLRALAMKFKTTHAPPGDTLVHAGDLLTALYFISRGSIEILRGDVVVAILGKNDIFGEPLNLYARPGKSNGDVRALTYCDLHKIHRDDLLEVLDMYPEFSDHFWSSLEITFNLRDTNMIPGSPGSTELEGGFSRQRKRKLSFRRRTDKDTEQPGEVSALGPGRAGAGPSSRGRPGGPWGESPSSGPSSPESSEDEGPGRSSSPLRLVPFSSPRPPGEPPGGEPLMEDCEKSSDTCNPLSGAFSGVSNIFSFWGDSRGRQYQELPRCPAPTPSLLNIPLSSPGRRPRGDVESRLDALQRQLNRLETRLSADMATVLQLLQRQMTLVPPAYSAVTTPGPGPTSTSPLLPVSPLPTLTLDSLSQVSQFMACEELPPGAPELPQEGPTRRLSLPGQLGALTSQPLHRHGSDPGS
KCNK9 block: KCNK9 potassium channel inhibitors, primary screen, HEK293 cells, thallium flux. Potassium channel subfamily K member 9 (Homo sapiens), Q9NPC2. FluxOR thallium flux fluorescence; hits give low values. B-score at 10 µM. 310,000 tested, 1.2% active;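 active means ratio B-score over 3 SD below the library mean, with starting fluorescence within 5 SD of its mean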;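 further: negative B-score means less thallium flux so channel inhibition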
Numbers stand for hits.

Results for Cc1cccc(NC(=S)c2nc3ccccc3s2)c1 ?
KCNQ1 pot: 10; KCNQ1 inh: inactive; KCC2 mod: 3.3; KCNK3 inh: inactive; hERG rescue: 43; KCNK9 block: inactive

How did CC(=O)c1ccc(NC(=O)[C@@H]2CCCN2C(=O)OC(C)(C)C)cc1 do in these assays?
KCNQ1 pot: inactive; KCNQ1 inh: inactive; KCNK3 inh: inactive; hERG rescue: inactive; KCNK9 block: inactive

What do the screens show for `O=C(Nc1cccc([N+](=O)[O-])c1)NN1CCCCCC1`?
KCNK3 inh: inactive

How did O=C(NN1C(=O)/C(=C/c2ccc(O)cc2)SC1=S)c1cccc(O)c1 do in these assays?
KCNQ1 pot: inactive; KCNQ1 inh: 8; KCNK3 inh: inactive; hERG rescue: inactive; KCNK9 block: -9.14

What do the screens show for `CCOC(=O)C(C)On1c(-c2ccc(Cl)cc2)nc2ccc([N+](=O)[O-])cc21` (configuration not stated)?
KCNQ1 pot: inactive; KCNQ1 inh: 9; KCC2 mod: inactive; KCNK3 inh: inactive; hERG rescue: inactive; KCNK9 block: inactive

What do the screens show for `COc1ccc(-n2c(-c3ccc(Cl)cc3)c[n+]3c2CCc2ccccc2-3)cc1`?
KCNQ1 pot: inactive; KCNQ1 inh: 11; KCC2 mod: inactive; KCNK3 inh: inactive; hERG rescue: inactive; KCNK9 block: inactive

Results for FC(F)(F)c1cccc(NC(=S)Nc2cccc(NC(=S)Nc3cccc(C(F)(F)F)c3)n2)c1 ?
KCNQ1 pot: inactive; KCNQ1 inh: 8; KCC2 mod: inactive; KCNK3 inh: inactive; hERG rescue: inactive; KCNK9 block: inactive

What do the screens show for `COC(=O)c1cnn2c(C(F)(F)F)cc(-c3ccccc3)nc12`?
KCNQ1 pot: inactive; KCNQ1 inh: inactive; KCC2 mod: inactive; KCNK3 inh: inactive; hERG rescue: 5.2; KCNK9 block: inactive

How did Cc1cnc(=O)[nH]c1SCc1ccc([N+](=O)[O-])cc1 do in these assays?
KCNQ1 pot: inactive; KCNQ1 inh: inactive; KCNK3 inh: inactive; hERG rescue: inactive; KCNK9 block: -7.26

Results for Cn1c(=O)c2[nH]c(CCCCCCCc3nc4ccccc4[nH]3)nc2n(C)c1=O ?
KCNK3 inh: inactive

What do the screens show for `CC(=O)Nc1ccc(NC(=O)CSc2ncc(C(=O)Nc3ccccc3)c(=O)n2C)cc1`?
KCNQ1 pot: inactive; KCNQ1 inh: 7; KCNK3 inh: inactive; hERG rescue: inactive; KCNK9 block: inactive

What do the screens show for `COc1ccc(S(=O)(=O)N2CCCCC2)cc1NC(=O)Cc1ccc(Br)cc1`?
KCNK3 inh: inactive

Results for CC1Sc2ccc(S(=O)(=O)N3CCC(C(=O)NCc4ccc(Cl)cc4)CC3)cc2NC1=O (configuration not stated) ?
KCNQ1 pot: inactive; KCNQ1 inh: inactive; KCNK3 inh: inactive; hERG rescue: inactive; KCNK9 block: inactive

Results for CC1(C)O[C@@H]2[C@H](O1)[C@@H](COS(=O)(=O)O)O[C@H]2n1c(=S)[nH]c2c(=O)[nH]c(N)nc21 ?
KCNK3 inh: inactive

How did Cc1cccc(C(=O)Nc2ccc(C(=O)N3CCCCC3C)cc2)c1 (configuration not stated) do in these assays?
KCNQ1 pot: inactive; KCNQ1 inh: inactive; KCNK3 inh: inactive; hERG rescue: inactive; KCNK9 block: -7.6

How did CON(C)C(=O)CC(CNC(=O)OC(C)(C)C)c1ccc(Cl)cc1 (configuration not stated) do in these assays?
KCNK3 inh: inactive
